Measurements gathered from unrelated publications.
Read-out: cell growth or viability

Structure (SMILES)	cell line	assay	conditions	IC50
CCNCCCn1c2c(c3cc(OC)c(OC)cc3c1=O)C(=O)c1cc3c(nc1-2)OCO3	L-363	MTS	72 h	96 nM
Cc1nc(NC(=O)N2CCC[C@H]2C(N)=O)sc1-c1ccnc(C(C)(C)C(F)(F)F)c1	H22	MTT		25400 nM
CCN1[C@@H](C(=O)NC23CCC(C(=O)O)(CC2)CC3)[C@H](c2cccc(Cl)c2F)[C@]2(C(=O)Nc3cc(Cl)ccc32)C12CCCCC2	U2OS	resazurin	72 h	> 1000 nM
Cc1nc(Nc2ccc3c(c2)/C(=C/c2ccccc2C)C(=O)N3)c2ccccc2n1	H22	MTT		9920 nM
CN1CCC(NC(=O)c2ccc(-c3cc(-c4ccsc4)c4oc5c(c4c3)CCN(C(=O)/C=C/c3ccc(N)nc3)C5)nn2)C(F)(F)C1 (stereo not drawn)	U2OS	CCK-8	72 h	1200 nM
N[C@H]1CC[C@H](N[C@@H]2C[C@H]2c2ccccc2)CC1	U2OS	resazurin		346000 nM
Nc1ccc(/C=C/C(=O)N2CCc3c(oc4c(-c5ccc(F)cc5)cc(-c5ccc(C(=O)N6CCC(F)(F)CC6)cc5F)cc34)C2)cn1	U2OS	CCK-8	72 h	> 10000 nM
COc1cc2c3c(n(CCCN4CCOCC4)c(=O)c2cc1OC)-c1nc2c(cc1C3=O)OCO2	L-363	MTS	72 h	342 nM
C=C(F)C(=O)N1CCN(c2nc(OC[C@@H]3CCCN3C)nc3c2CCN(c2cccc4cccc(Cl)c24)C3)C[C@@H]1CC#N	NCI-H1792	ATP luminescence		674 nM
COc1cc2c3c(n(CCCNC(C)C)c(=O)c2cc1OC)-c1nc2c(cc1C3=O)OCO2	L-363	MTS	72 h	126 nM
C=CC(=O)NC1CCN(c2ncc3ncnc(Nc4ccc(Oc5ccc6c(c5)ncn6C)c(C)c4)c3n2)CC1	SNU-216			18.2 nM
Cc1nc(Nc2ccc3c(c2)C(C)(C)C(=O)N3)c2ccccc2n1	H22	MTT		> 50000 nM
Nc1ccc(/C=C/C(=O)N2CCc3c(oc4c(-c5ccc(F)cc5)cc(-c5cnc(C(=O)N6CCC(F)(F)CC6)nc5)cc34)C2)cn1	U2OS	CCK-8	72 h	950 nM
COc1cc2ncnc(N(C)c3ccc4c(c3)/C(=C/c3ccccc3)C(=O)N4C)c2cc1OC (mixture of isomers)	H22	MTT		4960 nM
Nc1ccc(/C=C/C(=O)N2CCc3c(oc4c(-c5ccc(F)cc5)cc(-c5ncc(C(=O)N6CCC(F)(F)CC6)cn5)cc34)C2)cn1	U2OS	CCK-8	72 h	5740 nM
